Data from ChEMBL document CHEMBL1131238, “Investigation of the N-substituent conformation governing potency and mu receptor subtype-selectivity in (+)-(3R, 4R)-dimethyl-4-(3-hydroxyphenyl)piperidine opioid antagonists” (J Med Chem, 1998).

Legend:
[1] = target: Delta-type opioid receptor (Rattus norvegicus, UniProt P33533); assay: Inhibition of [3H]-DADLE binding to Opioid receptor delta 1 of rat brain membranes; assay type: cell membranes, Membrane
[2] = target: T1, Kappa-type opioid receptor (Cavia porcellus, UniProt P41144); assay: Inhibition of [3H]U-69593 binding to Opioid receptor kappa 1 of guinea pig membranes
T1 sequence (P41144 whole entry): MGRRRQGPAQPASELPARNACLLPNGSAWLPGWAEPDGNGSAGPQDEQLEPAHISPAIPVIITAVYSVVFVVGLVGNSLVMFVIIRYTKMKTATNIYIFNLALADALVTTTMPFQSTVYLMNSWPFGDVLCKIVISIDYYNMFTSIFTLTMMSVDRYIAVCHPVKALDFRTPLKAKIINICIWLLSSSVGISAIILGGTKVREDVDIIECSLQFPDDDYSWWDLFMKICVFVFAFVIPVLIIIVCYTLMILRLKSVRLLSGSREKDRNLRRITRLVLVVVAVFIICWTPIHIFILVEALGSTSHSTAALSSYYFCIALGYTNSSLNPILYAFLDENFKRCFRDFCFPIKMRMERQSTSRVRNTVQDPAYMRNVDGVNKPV

[3] = target: Mu-type opioid receptor (Rattus norvegicus, UniProt P33535); assay: Inhibition of [3H]DAMGO binding to Opioid receptor mu 1 of rat brain membranes; assay type: cell membranes, Membrane
Mu-type opioid receptor (Rattus norvegicus, UniProt P33535), sequence (P33535 whole entry): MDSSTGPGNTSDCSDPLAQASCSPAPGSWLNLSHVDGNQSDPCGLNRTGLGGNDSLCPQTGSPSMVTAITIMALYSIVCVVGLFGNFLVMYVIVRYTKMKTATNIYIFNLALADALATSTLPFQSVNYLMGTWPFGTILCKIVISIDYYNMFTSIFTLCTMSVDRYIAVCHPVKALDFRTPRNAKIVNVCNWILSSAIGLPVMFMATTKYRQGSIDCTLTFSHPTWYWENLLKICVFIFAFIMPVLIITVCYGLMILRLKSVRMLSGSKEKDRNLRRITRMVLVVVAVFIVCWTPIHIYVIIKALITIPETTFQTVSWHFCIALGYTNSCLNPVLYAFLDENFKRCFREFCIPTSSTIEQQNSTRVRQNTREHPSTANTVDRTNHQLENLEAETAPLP

[4] = target: Mu-type opioid receptor (Cavia porcellus, UniProt P97266); assay: The compound was tested for antagonist activity by selective inhibition of [35S]GTP-gamma-S, binding to Opioid receptor mu 1 in Guinea pig caudate stimulated by DAMGO[mu]; assay type: functional
Mu-type opioid receptor (Cavia porcellus, UniProt P97266), sequence (P97266 whole entry): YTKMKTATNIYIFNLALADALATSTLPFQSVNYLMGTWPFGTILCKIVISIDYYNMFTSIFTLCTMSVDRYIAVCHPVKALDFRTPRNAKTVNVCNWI
Method in brief: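 Guinea pig caudate putamen membranes (10 μg/tube) in 50 mM Tris-HCl pH 7.7, 0.1% BSA. Final: 100 mM NaCl, 5 mM MgCl2, 1 mM EDTA, 1 mM DTT, 100 μM GDP, 0.05–0.1 nM [35S]GTP-γ-S, agonist 500 nM or 10 μM, ≥10 antagonist concentrations; 4 h, filtration.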

[5] = target: T1, Kappa-type opioid receptor; assay: The compound was tested for antagonist activity by selective inhibition of [35S]GTP-gamma-S, binding in Guinea pig caudate stimulated by U69,593 to Opioid receptor kappa 1; assay type: functional

Delta-type opioid receptor, sequence (P33533 whole entry): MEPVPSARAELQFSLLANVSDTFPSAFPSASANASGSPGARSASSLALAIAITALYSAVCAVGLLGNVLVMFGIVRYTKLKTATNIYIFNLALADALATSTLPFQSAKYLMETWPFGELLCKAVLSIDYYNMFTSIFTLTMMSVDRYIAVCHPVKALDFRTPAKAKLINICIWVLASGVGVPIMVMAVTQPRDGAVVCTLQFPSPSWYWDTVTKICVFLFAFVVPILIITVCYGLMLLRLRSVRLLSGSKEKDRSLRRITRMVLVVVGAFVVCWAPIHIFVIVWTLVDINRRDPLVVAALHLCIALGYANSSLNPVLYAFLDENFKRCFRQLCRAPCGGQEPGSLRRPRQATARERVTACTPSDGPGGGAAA

SMILES | Ki [1] | Ki [2] | Ki [3] | Ki [4] | Ki [5]
C[C@H]1CN(C[C@@H]2C[C@H]2c2ccccc2)CC[C@@]1(C)c1cccc(O)c1 | 709 nM | 81.8 nM | 1.75 nM | – | –
C[C@H]1CN(C2CCCC2)CC[C@@]1(C)c1cccc(O)c1 | > 7300 nM | 199 nM | 444 nM | – | –
C[C@H]1CN(CC[C@H](O)C2CCCCC2)CC[C@@]1(C)c1cccc(O)c1 | 198 nM | 28 nM | 0.32 nM | 0.021 nM | 0.33 nM
C[C@H]1CN(Cc2cc3ccccc3s2)CC[C@@]1(C)c1cccc(O)c1 | 1580 nM | > 690 nM | 21.2 nM | – | –
C[C@H]1CN(C2CCCC(O)(c3ccccc3)C2)CC[C@@]1(C)c1cccc(O)c1 (stereo partly drawn) | > 7300 nM | 674 nM | 203 nM | – | –
C[C@H]1CN(C/C=C/c2ccccc2Cl)CC[C@@]1(C)c1cccc(O)c1 | 168 nM | 35.8 nM | 1.12 nM | 0.026 nM | 0.567 nM
C[C@H]1CN(C/C=C/c2ccccc2)CC[C@@]1(C)c1cccc(O)c1 | 322 nM | 122 nM | 0.74 nM | 0.039 nM | 1.04 nM
Cc1ccccc1/C=C/CN1CC[C@@](C)(c2cccc(O)c2)[C@@H](C)C1 | 142 nM | 38.9 nM | 0.86 nM | 0.013 nM | 0.17 nM
C[C@H]1CN(C2CCCC(O)C2)CC[C@@]1(C)c1cccc(O)c1 (stereo partly drawn) | > 7300 nM | 1150 nM | – | – | –
C[C@H]1CN(Cc2cc3ccccc3o2)CC[C@@]1(C)c1cccc(O)c1 | 1450 nM | > 690 nM | 22.2 nM | – | –
C[C@H]1CN(C2CCCCC2)CC[C@@]1(C)c1cccc(O)c1 | > 7300 nM | 315 nM | 1280 nM | – | –
C[C@H]1CN(C/C=C\c2ccccc2)CC[C@@]1(C)c1cccc(O)c1 | 931 nM | 298 nM | 11.4 nM | – | –
